Experimental data as given in ChEMBL document CHEMBL4251638, “Amino acid conjugated antimicrobial drugs: Synthesis, lipophilicity- activity relationship, antibacterial and urease inhibition activity” (Eur J Med Chem, 2018).
Converted amounts (≈) assume the structure as drawn. The source made the active and inactive calls. The calls are words filed in the database; no cut-off is given here.

Assays:
[1] = Inhibition of Bacillus pasteurii urease using urea as substrate measured after 20 mins by phenol reagent based assay; set-up: species or system Sporosarcina pasteurii
Outline: (§1)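 Indophenol method. Enzyme incubated with compound in buffer containing 100 mM urea at 30 °C for 20 min. Phenol reagent (1% w/v phenol, 0.005% w/v sodium nitroprusside) then alkali reagent (0.5% w/v NaOH, 0.1% v/v […]) added. Absorbance read at 630 nm as change per min. Thiourea was the reference inhibitor.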

Staphylococcus aureus = test: Antibacterial activity against Staphylococcus aureus ATCC 6538 after overnight incubation by microbroth dilution method; format: functional
Outline: (§2)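 Strains grown on nutrient agar, 37°C, 24 h. Inoculum from colony in nutrient broth, 24 h at 37°C, adjusted to McFarland 0.5, about 5 × 10^4 CFU/ml per well. DMSO stocks (4 mg/mL) serially diluted in nutrient broth to final 256 to 0.16 µg/mL. Incubated overnight at 37°C. MIC90 is the lowest concentration inhibiting growth. DMSO 1% final as negative control. Run in triplicate.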

Pseudomonas aeruginosa = test: Antibacterial activity against Pseudomonas aeruginosa ATCC 15442 after overnight incubation by microbroth dilution method; format: functional; outline: as §2
Bacillus spizizenii = test: Antibacterial activity against Bacillus subtilis ATCC 6633 after overnight incubation by microbroth dilution method; format: functional; outline: as §2
Salmonella typhimurium [2] = test: Antibacterial activity against Salmonella typhimurium ATCC 14028 after overnight incubation by microbroth dilution method; format: functional, Salmonella enterica subsp. enterica serovar Typhimurium; conditions: Salmonella enterica
Escherichia coli = test: Antibacterial activity against Escherichia coli ATCC 25922 after overnight incubation by microbroth dilution method; format: functional; outline: as §2
Salmonella typhimurium [3] = conditions: Salmonella enterica subsp. enterica serovar Typhimurium; ATCC 14028
Sporosarcina pasteurii = test: Inhibition of Bacillus pasteurii urease using urea as substrate measured after 20 mins by phenol reagent based assay relative to control; outline: as §1

Row | SMILES | IC50 [1] [µM] | MIC90 (Staphylococcus aureus) | MIC90 (Pseudomonas aeruginosa) | MIC90 (Bacillus spizizenii) | MIC90 (Salmonella typhimurium [2]) [µM] | MIC90 (Escherichia coli) | MIC90 (Salmonella typhimurium [3]) | inhibition (Sporosarcina pasteurii) [%]
1 | NC(N)=S [THIOUREA] | 21 |  |  |  |  |  |  | 
2 | Cc1ncc([N+](=O)[O-])n1CCOC(=O)C(N)Cc1ccccc1 (configuration not stated) | 27.4 | 50.3 µM (≈ 16 µg/mL) | 268 µM (≈ 85.3 µg/mL) | 83.6 µM (≈ 26.6 µg/mL) | 201 (≈ 64 µg/mL) | 201 µM (≈ 64 µg/mL) |  | 
3 | COc1nc(NNC(=O)c2ccncc2)nc(OC(=O)C(N)Cc2ccccc2)n1 (configuration not stated) | 31 | 104 µM (≈ 42.6 µg/mL) | 65 µM (≈ 26.6 µg/mL) | 156 µM (≈ 63.9 µg/mL) | 78 (≈ 31.9 µg/mL) | 52 µM (≈ 21.3 µg/mL) |  | 
4 | COc1cc(Cc2cnc(N)nc2NC(=O)C(N)Cc2c[nH]c3ccccc23)cc(OC)c1OC (configuration not stated) | 35.1 | 134 µM (≈ 64 µg/mL) | 67.1 µM (≈ 32 µg/mL) | 224 µM (≈ 107 µg/mL) | 55.8 (≈ 26.6 µg/mL) | 67.1 µM (≈ 32 µg/mL) |  | 
5 | COc1nc(OCCn2c([N+](=O)[O-])cnc2C)nc(OC(=O)C(N)Cc2ccccc2)n1 (configuration not stated) | 11.4 | 24 µM (≈ 10.6 µg/mL) | 9 µM (≈ 3.99 µg/mL) | 18 µM (≈ 7.98 µg/mL) | 18 (≈ 7.98 µg/mL) | 7.4 µM (≈ 3.28 µg/mL) |  | 
6 | COc1nc(OCCn2c([N+](=O)[O-])cnc2C)nc(OC(=O)C(N)Cc2c[nH]c3ccccc23)n1 (configuration not stated) | 16.3 | 16.5 µM (≈ 7.96 µg/mL) | 4 µM (≈ 1.93 µg/mL) | 13 µM (≈ 6.27 µg/mL) | 6.8 (≈ 3.28 µg/mL) | 2 µM (≈ 0.965 µg/mL) |  | 
7 | COc1cc(Cc2cnc(N)nc2NC(=O)C(N)C(C)C)cc(OC)c1OC (configuration not stated) | 52.4 | 82.2 µM (≈ 32 µg/mL) | 137 µM (≈ 53.3 µg/mL) | 68.3 µM (≈ 26.6 µg/mL) | 219 (≈ 85.3 µg/mL) | 164 µM (≈ 64 µg/mL) |  | 
8 | Cc1ncc([N+](=O)[O-])n1CCOC(=O)C(N)Cc1c[nH]c2ccccc12 (configuration not stated) | 13.6 | 179 µM (≈ 64 µg/mL) | 119 µM (≈ 42.6 µg/mL) | 239 µM (≈ 85.4 µg/mL) | 89.5 (≈ 32 µg/mL) | 74.4 µM (≈ 26.6 µg/mL) |  | 
9 | NNC(=O)c1ccncc1 |  | inactive | inactive | inactive |  | inactive | inactive | 
10 | COc1cc(Cc2cnc(N)nc2NC(=O)C(N)Cc2ccccc2)cc(OC)c1OC (configuration not stated) | 31.3 | 244 µM (≈ 107 µg/mL) | 73.1 µM (≈ 32 µg/mL) | 244 µM (≈ 107 µg/mL) | 97.4 (≈ 42.6 µg/mL) | 73.1 µM (≈ 32 µg/mL) |  | 
11 | COc1nc(Nc2nc(N)ncc2Cc2cc(OC)c(OC)c(OC)c2)nc(OC(=O)C(N)C(C)C)n1 (configuration not stated) | 19.3 | 166 µM (≈ 85.3 µg/mL) | 51.7 µM (≈ 26.6 µg/mL) | 124 µM (≈ 64 µg/mL) | 82.8 (≈ 42.6 µg/mL) | 62.2 µM (≈ 32 µg/mL) |  | 
12 | COc1nc(NNC(=O)c2ccncc2)nc(OC(=O)C(N)Cc2c[nH]c3ccccc23)n1 (configuration not stated) | 37.3 | 47.5 µM (≈ 21.3 µg/mL) | 60 µM (≈ 26.9 µg/mL) | 71 µM (≈ 31.8 µg/mL) | 36 (≈ 16.1 µg/mL) | 36 µM (≈ 16.1 µg/mL) |  | 
13 | NC(Cc1c[nH]c2ccccc12)C(=O)NNC(=O)c1ccncc1 (configuration not stated) | 37 | 98.9 µM (≈ 32 µg/mL) | 660 µM (≈ 213 µg/mL) | 98.9 µM (≈ 32 µg/mL) | 792 (≈ 256 µg/mL) | 528 µM (≈ 171 µg/mL) |  | 
14 | Cc1ncc([N+](=O)[O-])n1CCOC(=O)C(N)C(C)C (configuration not stated) | 29.5 | 118 µM (≈ 32 µg/mL) | 474 µM (≈ 128 µg/mL) | 158 µM (≈ 42.7 µg/mL) | 632 (≈ 171 µg/mL) | 473 µM (≈ 128 µg/mL) |  | 
15 | COc1nc(OC(=O)C(N)C(C)C)nc(Oc2c(OC)cc(Cc3cnc(N)nc3N)cc2OC)n1 (configuration not stated) | 6.23 | 10.6 µM (≈ 5.31 µg/mL) | 6.6 µM (≈ 3.3 µg/mL) | 7.9 µM (≈ 3.95 µg/mL) | 15.9 (≈ 7.96 µg/mL) | 6.6 µM (≈ 3.3 µg/mL) |  | 
16 | COc1nc(OC(=O)C(N)Cc2c[nH]c3ccccc23)nc(Oc2c(OC)cc(Cc3cnc(N)nc3N)cc2OC)n1 (configuration not stated) | 11.5 | 3.4 µM (≈ 2 µg/mL) | 1.4 µM (≈ 0.823 µg/mL) | 6.8 µM (≈ 4 µg/mL) | 2.3 (≈ 1.35 µg/mL) | 1.1 µM (≈ 0.646 µg/mL) |  | 
17 | COc1cc(Cc2cnc(N)nc2N)cc(OC)c1OC [TRIMETHOPRIM] |  | 22.7 µM (≈ 6.59 µg/mL) |  |  |  | 55.1 µM (≈ 16 µg/mL) |  | 
18 | NC(Cc1ccccc1)C(=O)NNC(=O)c1ccncc1 (configuration not stated) | 21.1 | inactive | inactive | inactive |  | inactive | inactive | 
19 | COc1nc(OCCn2c([N+](=O)[O-])cnc2C)nc(OC(=O)C(N)C(C)C)n1 (configuration not stated) | 19.5 | 81 µM (≈ 32 µg/mL) | 54 µM (≈ 21.4 µg/mL) | 81 µM (≈ 32 µg/mL) | 81 (≈ 32 µg/mL) | 67.3 µM (≈ 26.6 µg/mL) |  | 
20 | Cc1ncc([N+](=O)[O-])n1CCO |  | inactive | inactive | inactive |  | inactive |  | 13
21 | COc1nc(Nc2nc(N)ncc2Cc2cc(OC)c(OC)c(OC)c2)nc(OC(=O)C(N)Cc2ccccc2)n1 (configuration not stated) | 13.8 | 303 µM (≈ 171 µg/mL) | 28.4 µM (≈ 16 µg/mL) | 228 µM (≈ 128 µg/mL) | 56.8 (≈ 32 µg/mL) | 47.3 µM (≈ 26.6 µg/mL) |  | 
22 | COc1nc(NNC(=O)c2ccncc2)nc(OC(=O)C(N)C(C)C)n1 (configuration not stated) | 29.3 | 118 µM (≈ 42.6 µg/mL) | 74 µM (≈ 26.7 µg/mL) | 177 µM (≈ 64 µg/mL) | 74 (≈ 26.7 µg/mL) | 59 µM (≈ 21.3 µg/mL) |  | 
23 | COc1nc(Nc2nc(N)ncc2Cc2cc(OC)c(OC)c(OC)c2)nc(OC(=O)C(N)Cc2c[nH]c3ccccc23)n1 (configuration not stated) | 12 | 213 µM (≈ 128 µg/mL) | 53.2 µM (≈ 32 µg/mL) | 213 µM (≈ 128 µg/mL) | 53.2 (≈ 32 µg/mL) | 53.2 µM (≈ 32 µg/mL) |  | 
24 | O=C(O)c1cn(C2CC2)c2cc(N3CCNCC3)c(F)cc2c1=O [CIPROFLOXACIN] |  | 30.2 µM (≈ 10 µg/mL) | 30.2 µM (≈ 10 µg/mL) | 30.2 µM (≈ 10 µg/mL) |  | 30.2 µM (≈ 10 µg/mL) |  | 
25 | CC(C)C(N)C(=O)NNC(=O)c1ccncc1 (configuration not stated) | 48.6 | inactive | inactive | inactive |  | inactive | inactive | 
26 | CC[C@H]1OC(=O)[C@H](C)[C@@H](O[C@H]2C[C@@](C)(OC)[C@@H](O)[C@H](C)O2)[C@H](C)[C@@H](O[C@@H]2O[C@H](C)C[C@H](N(C)C)[C@H]2O)[C@](C)(O)C[C@@H](C)/C(=N\OCOCCOC)[C@H](C)[C@@H](O)[C@]1(C)O [ROXITHROMYCIN] |  | 0.6 µM (≈ 0.502 µg/mL) | 0.3 µM (≈ 0.251 µg/mL) | 0.6 µM (≈ 0.502 µg/mL) |  | 0.6 µM (≈ 0.502 µg/mL) |  | 
27 | COc1nc(OC(=O)C(N)Cc2ccccc2)nc(Oc2c(OC)cc(Cc3cnc(N)nc3N)cc2OC)n1 (configuration not stated) | 8.33 | 12 µM (≈ 6.58 µg/mL) | 6 µM (≈ 3.29 µg/mL) | 19.3 µM (≈ 10.6 µg/mL) | 7.3 (≈ 4 µg/mL) | 3.6 µM (≈ 1.97 µg/mL) |  | 
